From ChEMBL document CHEMBL4316598, “Synthesis, antiproliferative and apoptosis induction potential activities of novel bis(indolyl)hydrazide-hydrazone derivatives” (Bioorg Med Chem, 2019)
Calls of active or inactive are those of the source. No cut-off for these calls is given here.

Legend:
[1] = molecular target: T1, Tyrosine-protein phosphatase non-receptor type 1 (Homo sapiens) (UniProt P18031); experiment: Inhibition of recombinant human PTP1B using 6,8-difluoro-4-methylumbelliferyl phosphate fluorogenic substrate measured over 30 mins by fluorescence assay
T1 sequence (whole entry): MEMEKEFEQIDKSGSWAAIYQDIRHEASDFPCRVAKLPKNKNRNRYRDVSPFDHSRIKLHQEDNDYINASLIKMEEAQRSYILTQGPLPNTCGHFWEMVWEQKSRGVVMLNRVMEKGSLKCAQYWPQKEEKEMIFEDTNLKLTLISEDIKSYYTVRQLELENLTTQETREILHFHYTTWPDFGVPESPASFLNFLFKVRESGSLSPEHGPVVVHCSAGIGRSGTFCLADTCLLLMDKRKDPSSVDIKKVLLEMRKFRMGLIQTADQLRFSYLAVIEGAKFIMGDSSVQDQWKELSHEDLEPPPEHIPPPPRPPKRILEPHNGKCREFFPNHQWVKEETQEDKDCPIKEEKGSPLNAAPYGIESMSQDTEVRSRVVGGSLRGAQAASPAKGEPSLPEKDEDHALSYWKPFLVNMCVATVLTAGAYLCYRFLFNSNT
Procedure, shortened: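 Recombinant human PTP1B, 1.56 ng/well, in buffer of 25 mM HEPES, 50 mM NaCl, 2.5 mM EDTA, DTT and 0.01 mg/mL human albumin. Preincubated with compound for 30 min in the dark, then DiFMUP added (25 μL of 10 μM solution). Fluorescence read after 10 min (ex 360/em 465 nm). Triplicates; % inhibition relative to PTP inhibitor IV (0.16 mM) and buffer controls.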

HeLa [2] = experiment: Induction of apoptosis in human HeLa cells assessed as late apoptotic cells at 1 uM after 8 hrs by annexin-V FITC/propidium iodide staining based flow cytometric analysis relative to control; format: functional
Procedure, shortened: (§1)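 Cells were grown in DMEM with 10% heat-inactivated FBS at 37 °C and 5% CO₂, then plated at 500,000 cells/well in 24-well plates. They were treated from a DMSO stock (DMSO ≤0.1%) for 8, 12 or 16 h. After a PBS wash, cells were resuspended in binding buffer (10 mM HEPES pH 7.4, 2.5 mM CaCl₂, 140 mM NaCl, 0.1% BSA), stained 40 min with FITC-annexin V, then with PI, and run on the flow cytometer immediately. Values are the mean of three independent experiments.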

[3] = molecular target: T2, c-Jun N-terminal kinase, JNK (Homo sapiens) (UniProt P45983+P53779+P45984); experiment: Activation of JNK phosphorylation in human MCF7 cells assessed as increase in ratio of phosphorylated JNK to total JNK level at 5 uM by ELISA; format: cell-based
Procedure, shortened: (§2)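 Cell-based ELISA: HeLa or MCF-7 cells (20×10^3/well) grown overnight at 37 °C, 5% CO2, treated with 5 μM, then fixed and blocked. Probed with rabbit anti-total and anti-phospho P38, JNK or ERK1/2 (1:100), then HRP anti-rabbit IgG. Result is the phospho/total ratio; inhibitor arms use […], […] or SP600125. n=3.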

HeLa [4] = experiment: Induction of caspase-dependent apoptosis in human HeLa cells assessed as activation of caspase-7 at 1 to 3 uM after 24 hrs by Western blot analysis; format: functional, cell-based
Procedure, shortened: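 Cells were treated at 1, 3 and 5 µM for 24 h at 37 °C. Lysis was in ice-cold Triton X-100 buffer with protease and phosphatase inhibitors; nuclear proteins were extracted separately. Protein was quantified by BCA. Lysates were separated by electrophoresis, transferred to nitrocellulose and blocked in non-fat milk for 1 h. Primary antibody was applied overnight at 4 °C and secondary for 1 h at 28 °C. Detection was by enhanced chemiluminescence.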

SCC-25 = experiment: Cytotoxicity against human SCC25 cells assessed as reduction in cell viability after 4 hrs by MTT assay; format: functional, cell-based
HeLa [5] = experiment: Induction of apoptosis in human HeLa cells assessed as necrotic cells at 1 uM after 16 hrs by annexin-V FITC/propidium iodide staining based flow cytometric analysis relative to control; format: functional; procedure, shortened: as §1
MCF7 = experiment: Induction of ROS generation in human MCF7 cells at 5 uM after 12 hrs by CM-H2DCFDA staining-based FACS analysis; format: functional, cell-based
Procedure, shortened: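 CM-H2DCFDA ROS: HeLa or MCF-7 cells at 2×10^6/well in 6-well plates treated with 5 μM (final) for 12 or 24 h at 37 °C. Cells harvested, washed with PBS, stained with CM-H2DCFDA in PBS 30 min at 37 °C, washed with ice-cold PBS. Read by FACScan with 488 nm argon laser.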

[6] = molecular target: T2, c-Jun N-terminal kinase, JNK (Homo sapiens); experiment: Activation of JNK phosphorylation in human MCF7 cells assessed as increase in ratio of phosphorylated JNK to total JNK level at 5 uM in presence of JNK inhibitor SP600125 by ELISA; format: cell-based; procedure, shortened: as §2
HeLa [7] = experiment: Induction of ROS generation in human HeLa cells at 5 uM after 4 hrs by DCFH-DA staining-based fluorescence spectrophotometric analysis relative to control; format: functional
Procedure, shortened: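 DCFH-DA ROS: HeLa or MCF-7 cells at 2×10^6/well cultured 12 h, treated 4 or 8 h; t-BHP (10 μM) is the positive control. DCFH-DA 10 μM added for 10 min at 37 °C, cells washed twice with PBS. Fluorescence read at ex 485/em 520 nm. For the NAC arm, NAC (5 mM) is added to the medium before treatment.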

HEK293 = experiment: Cytotoxicity against HEK293 cells assessed as reduction in cell viability after 4 hrs by MTT assay; format: cell-based, Homo sapiens; settings: Homo sapiens, HEK293, 4 h; read-out: IC50
Procedure, shortened: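 MTT: 10,000–20,000 cells/well attached for 16 h, then washed twice with serum-free RPMI. Treated with 1–200 µM for 4 h, 3 parallel runs per concentration. MTT added for 2 h; medium partly removed and isopropanol added. A590 read. Viability = (A treated − A doxorubicin)/(A medium − A doxorubicin)×100. Mean of three experiments, triplicate wells each.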

With `Cn1cc(/C=N\NC(=O)c2cn(C)c3ccc(Br)cc23)c2ccccc21` the inhibition [1] was “Dose-dependent effect”, the Activity (HeLa [2]) was 11.5% and the Activity [3] was “Active”. The Activity (HeLa [4]) was “inactive”, the Activity (SCC-25) was “Dose-dependent effect” and the IC50 (SCC-25; SCC-25, 4 h) was 10.1 µM. The Activity (HeLa [5]) was 1.77%, the Activity (MCF7) was “Active” and the Activity [6] was “inactive”. It also gave an Activity (HeLa [7]) of 29.9% and an IC50 (HEK293) greater than 200 µM.
